Reference: ChEMBL document CHEMBL4414579, “Natural Hydroxamate-Containing Siderophore Acremonpeptides A-D and an Aluminum Complex of Acremonpeptide D from the Marine-Derived Acremonium persicinum SCSIO 115” (J Nat Prod, 2019)
The source made the active and inactive calls. No cut-off for these calls is given here. Square brackets hold non-standard residues; d marks the D form. Peptide text beside a SMILES is read from it. Orn(N5-OH,N5-Ac) = CC(=O)N(O)CCC[C@H](N)C(=O)O

Tests used:
Type in all cases: functional, organism-based
Candida albicans [1] = experiment: Antifungal activity against Candida albicans CMCC(F) 98001
In short: (§1)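 Tested against the yeast by a previously reported antimicrobial method, at concentrations up to 100 μg/mL.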

Bacillus thuringiensis [2] = experiment: Antibacterial activity against Bacillus thuringiensis W102 up to 100 ug/ml by CLSI based method
Acinetobacter baumannii = experiment: Antibacterial activity against Acinetobacter baumannii ATCC 19606 up to 100 ug/ml by CLSI based method; conditions: ATCC 19606 = CIP 70.34 = JCM 6841
Escherichia coli [3] = experiment: Antibacterial activity against Escherichia coli ATCC 25922 up to 100 ug/ml by CLSI based method
Human alphaherpesvirus 1 [4] = experiment: Antiviral activity against HSV-1 infected in African green monkey Vero cells assessed as inhibition of GFP expression after 72 hrs by GFP-based fluorescence microscopic analysis; conditions: Human alphaherpesvirus 1, Vero
In short: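 Vero cells were infected at MOI 1.0 with recombinant HSV-1 carrying a GFP reporter. Cells were treated with compounds at 10 μM final or an equal amount of DMSO, with ganciclovir as positive control, and GFP was monitored by fluorescence microscopy. For EC50, infected cells were treated at several concentrations in triplicate, and viral load was measured by TCID50 at 72 h postinfection.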

Human alphaherpesvirus 1 [5] = experiment: Inhibition of UL42 gene transcription in HSV-1 infected in African green monkey Vero cells at 10 uM by qRT-PCR analysis
In short: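 Vero cells were infected with GFP-reporter HSV-1 at MOI 1.0, then exposed to compounds at 10 μM final or DMSO. Viral gene transcription was quantified by qRT-PCR, with ganciclovir as positive control and NTC as negative control.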

Candida albicans [6] = experiment: Antifungal activity against Candida albicans ATCC 96901; in short: as §1
Staphylococcus aureus [7] = experiment: Antibacterial activity against methicillin resistant Staphylococcus aureus shhs-A1 up to 100 ug/ml by CLSI based method
In short: (§2)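 Both strains were clinical isolates. They were screened within a panel of nine bacteria and two Candida albicans strains, at concentrations up to 100 μg/mL, by a previously reported method.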

Escherichia coli [8] = experiment: Antibacterial activity against drug-resistant Escherichia coli E11 up to 100 ug/ml by CLSI based method; in short: as §2
Klebsiella pneumoniae = experiment: Antibacterial activity against Klebsiella pneumoniae ATCC 13883 up to 100 ug/ml by CLSI based method
Staphylococcus aureus [9] = experiment: Antibacterial activity against Staphylococcus aureus ATCC 29213 up to 100 ug/ml by CLSI based method
Enterococcus faecalis = experiment: Antibacterial activity against Enterococcus faecalis ATCC 29212 up to 100 ug/ml by CLSI based method
Bacillus thuringiensis [10] = experiment: Antibacterial activity against Bacillus thuringiensis BT01 up to 100 ug/ml by CLSI based method

In the case of CC(=O)N(O)CCC[C@@H]1NC(=O)[C@H](CCCN(O)C(C)=O)NC(=O)[C@H](CCCN(O)C(C)=O)NC(=O)[C@H](Cc2ccccc2)NC(=O)[C@H](CC(C)C)NC(=O)[C@H](C)NC1=O (cyclo(ALF[Orn(N5-OH,N5-Ac)][Orn(N5-OH,N5-Ac)][Orn(N5-OH,N5-Ac)])), the Activity (Candida albicans [1]) is reported as “inactive”, the Activity (Bacillus thuringiensis [2]) is reported as “inactive” and the Activity (Acinetobacter baumannii) is reported as “inactive”. The Activity (Escherichia coli [3]) was “inactive”, the EC50 (Human alphaherpesvirus 1 [4]) was 8.7 µM and the inhibition (Human alphaherpesvirus 1 [5]) was “Active”. The Activity (Candida albicans [6]) was “inactive”, the Activity (Staphylococcus aureus [7]) was “inactive” and the Activity (Escherichia coli [8]) was “inactive”. For the same compound, the Activity (Klebsiella pneumoniae) was “inactive”, the Activity (Staphylococcus aureus [9]) was “inactive” and the Activity (Enterococcus faecalis) was “inactive”. The Activity (Bacillus thuringiensis [10]) was “inactive”.
CC(=O)N(O)CCC[C@@H]1NC(=O)[C@H](CCCN(O)C(C)=O)NC(=O)[C@H](Cc2ccccc2)NC(=O)[C@H](CC(C)C)NC(=O)[C@H](Cc2ccccc2)NC(=O)[C@H](CCCN(O)C(C)=O)NC1=O (cyclo(FLF[Orn(N5-OH,N5-Ac)][Orn(N5-OH,N5-Ac)][Orn(N5-OH,N5-Ac)])) was tested, and the Activity (Candida albicans [1]) was “inactive”, the Activity (Bacillus thuringiensis [2]) was “inactive” and the Activity (Acinetobacter baumannii) was “inactive”. The Activity (Escherichia coli [3]) was “inactive”, the EC50 (Human alphaherpesvirus 1 [4]) was 27 µM and the Activity (Candida albicans [6]) was “inactive”. The Activity (Staphylococcus aureus [7]) was “inactive”, the Activity (Escherichia coli [8]) was “inactive” and the Activity (Klebsiella pneumoniae) was “inactive”. The Activity (Staphylococcus aureus [9]) was “inactive”, the Activity (Enterococcus faecalis) was “inactive” and the Activity (Bacillus thuringiensis [10]) was “inactive”.
With CC(=O)N(O)CCC[C@@H]1NC(=O)[C@H](CCCN(O)C(C)=O)NC(=O)[C@H](CCCN(O)C(C)=O)NC(=O)[C@H](Cc2ccccc2)NC(=O)[C@H](CC(C)C)NC(=O)[C@H](CO)NC1=O (cyclo(F[Orn(N5-OH,N5-Ac)][Orn(N5-OH,N5-Ac)][Orn(N5-OH,N5-Ac)]SL)) the Activity (Candida albicans [1]) was “inactive”, the Activity (Bacillus thuringiensis [2]) was “inactive” and the Activity (Acinetobacter baumannii) was “inactive”. The Activity (Escherichia coli [3]) was “inactive”, the EC50 (Human alphaherpesvirus 1 [4]) was 16 µM and the inhibition (Human alphaherpesvirus 1 [5]) was “Active”. For the same compound, the Activity (Candida albicans [6]) was “inactive”, the Activity (Staphylococcus aureus [7]) was “inactive” and the Activity (Escherichia coli [8]) was “inactive”. The Activity (Klebsiella pneumoniae) was “inactive”, the Activity (Staphylococcus aureus [9]) was “inactive” and the Activity (Enterococcus faecalis) was “inactive”. For the same compound, the Activity (Bacillus thuringiensis [10]) was “inactive”.
In the case of CC(=O)N(O)CCC[C@@H]1NC(=O)[C@H](CCCN(O)C(C)=O)NC(=O)[C@H](Cc2ccccc2)NC(=O)[C@H](CC(C)C)NC(=O)[C@H](Cc2c[nH]c3ccccc23)NC(=O)[C@H](CCCN(O)C(C)=O)NC1=O (cyclo(F[Orn(N5-OH,N5-Ac)][Orn(N5-OH,N5-Ac)][Orn(N5-OH,N5-Ac)]WL)), the Activity (Candida albicans [1]) is reported as “inactive”, the Activity (Bacillus thuringiensis [2]) is reported as “inactive” and the Activity (Acinetobacter baumannii) is reported as “inactive”. The Activity (Escherichia coli [3]) was “inactive”, the EC50 (Human alphaherpesvirus 1 [4]) was 24 µM and the Activity (Candida albicans [6]) was “inactive”. The Activity (Staphylococcus aureus [7]) was “inactive”, the Activity (Escherichia coli [8]) was “inactive” and the Activity (Klebsiella pneumoniae) was “inactive”. The Activity (Staphylococcus aureus [9]) was “inactive”, the Activity (Enterococcus faecalis) was “inactive” and the Activity (Bacillus thuringiensis [10]) was “inactive”.
In the case of Nc1nc2c(ncn2COC(CO)CO)c(=O)[nH]1 [GANCICLOVIR], the EC50 (Human alphaherpesvirus 1 [4]) is reported as 0.025 µM and the inhibition (Human alphaherpesvirus 1 [5]) is reported as “Active”.
